Measurements taken from ChEMBL document CHEMBL3774372, “Design, physico-chemical properties and biological evaluation of some new N-[(phenoxy)alkyl]- and N-{2-[2-(phenoxy)ethoxy]ethyl}aminoalkanols as anticonvulsant agents” (Bioorg Med Chem, 2016).
Active and inactive are the calls of the source. No cut-off for these calls is given here.

Experiments:
Rattus norvegicus [1] = experiment: Anticonvulsant activity in pilocarpine-induced status epilepticus Sprague-Dawley rat model at 100 mg/kg, ip after 1 hr during post stage 3 seizure; assay type: functional, organism-based
Outline: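 Rats given pilocarpine 50 mg/kg ip and observed to first convulsive seizure (Racine stage 3–5, time zero); test drug then given ip in 0.5% methylcellulose. Efficacy = halting further stage 3–5 convulsive seizures; scored protected/tested, time after first stage 3 seizure.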

[2] = Ratio of drug level in brain to plasma in CD1 mouse at 12.92 mg/kg, ip administered as single dose measured after 60 mins by LC/ESI-MS/MS analysis; assay type: ADME, organism-based; details: brain and plasma, read-out: BPR
[3] = Tmax in CD1 mouse brain at 12.92 mg/kg, ip measured up to 240 mins by LC/ESI-MS/MS analysis; assay type: ADME, organism-based
Vibrio harveyi [4] = experiment: Mutagenicity in Vibrio harveyi BB7X assessed as number of colonies after 48 hrs (reference value: 15 to 16 no_unit); assay type: ADME, organism-based; details: in vivo
Outline: (§1)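 Vibrio harveyi mutagenicity test: test compound was added to exponentially growing cultures (A600 = 0.1, 30 °C) and grown to OD600 0.3–0.4. Then 5 × 10^6 cells were plated on BOSS agar with neomycin (final 100 µg/mL) and incubated 48 h at 30 °C. Neomycin-resistant colonies were counted. Triplicate; controls were water, DMSO and NQNO 40 ng/mL.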

[5] = Ratio of drug level in brain to plasma in CD1 mouse at 12.92 mg/kg, ip administered as single dose measured after 30 mins by LC/ESI-MS/MS analysis; assay type: ADME, organism-based; details: brain and plasma, read-out: BPR
[6] = Ratio of drug level in brain to plasma in CD1 mouse at 12.92 mg/kg, ig administered as single dose measured after 30 mins by LC/ESI-MS/MS analysis; assay type: ADME, organism-based; details: brain and plasma, po, read-out: BPR
[7] = AUC (0 to infinity) in CD1 mouse brain at 12.92 mg/kg, ip measured up to 240 mins by LC/ESI-MS/MS analysis; assay type: ADME, organism-based; parameters: dose 12.92 mg/kg, route intraperitoneal, time infinity
Mus musculus [8] = experiment: Tmax in CD1 mouse plasma at 12.92 mg/kg, ig measured up to 240 mins by LC/ESI-MS/MS analysis; assay type: ADME, organism-based; details: in vivo, po, 4 h
[9] = Cmax in CD1 mouse brain at 12.92 mg/kg, ig measured up to 240 mins by LC/ESI-MS/MS analysis; assay type: ADME, organism-based; parameters: dose 12.92 mg/kg, route […]; details: po
[10] = Ratio of drug level in brain to plasma in CD1 mouse at 1 mg/kg, iv administered as single dose measured after 30 mins by LC/ESI-MS/MS analysis; assay type: ADME, organism-based; details: brain and plasma, read-out: BPR
[11] = Cmax in CD1 mouse brain at 1 mg/kg, iv measured up to 240 mins by LC/ESI-MS/MS analysis; assay type: ADME, organism-based; parameters: dose 1 mg/kg, route intravenous
Vibrio harveyi [12] = experiment: Mutagenicity in Vibrio harveyi BB7M assessed as number of colonies after 48 hrs (reference value: 13 to 14 no_unit); assay type: ADME, organism-based; details: in vivo; outline: as §1
Rattus norvegicus [13] = experiment: Toxicity in pilocarpine-induced status epilepticus Sprague-Dawley rat assessed as death at 400 mg/kg, ip; assay type: organism-based; details: in vivo
Outline: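 Pilocarpine 50 mg/kg ip given to male Sprague-Dawley rats (150–180 g). At the first stage 3–5 seizure (Racine scale), compound was given ip to groups of 8. Deaths and protection were recorded at 0.25–4 h; weight change was measured 24 h after the first stage 3 seizure.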

[14] = Tmax in CD1 mouse brain at 1 mg/kg, iv measured up to 240 mins by LC/ESI-MS/MS analysis; assay type: ADME, organism-based
[15] = Ratio of drug level in brain to plasma in CD1 mouse at 12.92 mg/kg, ig administered as single dose measured after 5 mins by LC/ESI-MS/MS analysis; assay type: ADME, organism-based; details: brain and plasma, po, read-out: BPR
Mus musculus [16] = experiment: AUC (0 to infinity) in CD1 mouse plasma at 12.92 mg/kg, ig measured up to 240 mins by LC/ESI-MS/MS analysis; assay type: ADME, organism-based; parameters: dose 12.92 mg/kg, time infinity, route […]; details: in vivo, po, 4 h
[17] = MRT in CD1 mouse plasma at 1 mg/kg, iv measured up to 240 mins by LC/ESI-MS/MS analysis; assay type: ADME, organism-based
[18] = MRT in CD1 mouse plasma at 12.92 mg/kg, ig measured up to 240 mins by LC/ESI-MS/MS analysis; assay type: ADME, organism-based; details: po
[19] = Ratio of drug level in brain to plasma in CD1 mouse at 12.92 mg/kg, ip administered as single dose measured after 15 mins by LC/ESI-MS/MS analysis; assay type: ADME, organism-based; details: brain and plasma, read-out: BPR
Mus musculus [20] = experiment: Neurotoxicity in mouse at 100 mg/kg, ip after 0.5 hrs by rotarod test; assay type: toxicity, organism-based; details: in vivo
Outline: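 Mice were dosed ip with compound suspended in 0.5% methylcellulose. Rotarod: a 1 in. knurled rod turning at 6 rpm. Neurotoxicity was scored as failure to stay on the rod for at least 1 min in each of three trials. Results are given as the number of animals affected out of the number tested.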

[21] = AUC (0 to infinity) in CD1 mouse brain at 1 mg/kg, iv measured up to 240 mins by LC/ESI-MS/MS analysis; assay type: ADME, organism-based; parameters: dose 1 mg/kg, route intravenous, time infinity
[22] = Ratio of drug level in brain to plasma in CD1 mouse at 12.92 mg/kg, ip administered as single dose measured after 5 mins by LC/ESI-MS/MS analysis; assay type: ADME, organism-based; details: brain and plasma, read-out: BPR
[23] = Ratio of drug level in brain to plasma in CD1 mouse at 12.92 mg/kg, ig administered as single dose measured after 60 mins by LC/ESI-MS/MS analysis; assay type: ADME, organism-based; details: brain and plasma, po, read-out: BPR
[24] = Ratio of drug level in brain to plasma in CD1 mouse at 1 mg/kg, iv administered as single dose measured after 60 mins by LC/ESI-MS/MS analysis; assay type: ADME, organism-based; details: brain and plasma, read-out: BPR
Mus musculus [25] = experiment: Anticonvulsant activity in ip dosed mouse assessed as protection against maximal electric shock-induced seizures measured after […]; assay type: functional
Mus musculus [26] = experiment: Analgesic activity in mouse assessed as reduction in AUC of formalin-induced licking time during acute phase at 13 mg/kg, ip relative to control; assay type: functional
Outline: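 Formalin injected into a mouse hindlimb; total licking time taken as pain intensity. Compound given ip at 13 mg/kg as a suspension in 0.5% methylcellulose; vehicle-only animals served as controls.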

Mus musculus [27] = experiment: Anticonvulsant activity in mouse assessed as protection against 6 Hz psychomotor seizure at 20 mg/kg, ip after 4 hrs; assay type: functional, organism-based
Outline: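 Suspension in 0.5% methylcellulose given ip to mice; corneal stimulation with 0.2 ms monopolar rectangular pulses at 6 Hz for 3 s from a constant current device, mice restrained then released to observation cage. Protected if normal exploratory behaviour resumed within 10 s of stimulation. Scored as protected/tested, 4 mice per group.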

Mus musculus [28] = experiment: Anticonvulsant activity in mouse assessed as protection against 6 Hz psychomotor seizure at 20 mg/kg, ip after […]; assay type: functional, organism-based
Rattus norvegicus [29] = experiment: Anticonvulsant activity in rat assessed as protection against maximal electric shock-induced seizures at 30 mg/kg, po measured after 4 hrs; assay type: functional, organism-based
Outline: (§2)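 Rats dosed ip or orally as 0.5% methylcellulose suspension; maximal electroshock at listed time. Protection = abolition of hindlimb tonic extension; 4 rats per group, scored protected/tested.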

Rattus norvegicus [30] = experiment: Anticonvulsant activity in rat assessed as protection against maximal electric shock-induced seizures at 30 mg/kg, po measured after 2 hrs; assay type: functional, organism-based; outline: as §2

Structure (SMILES): Cc1cccc(C)c1OCCOCCN[C@H](C)CO
- Activity (Rattus norvegicus [1]): inactive

Structure (SMILES): Cc1cccc(C)c1OCCOCCN[C@H](C)CO.Cl
- Kp at 1 h [2]: 1.91
- Tmax [3]: 15 min
- Activity (Vibrio harveyi [4]): 25
- Kp at 0.5 h [5]: 4.25
- Kp at 0.5 h [6]: 2.12
- AUC(0-inf) [7]: 2160 ng·h/mL
- Tmax (Mus musculus [8]): 5 min
- Cmax [9]: 1640 ng/mL
- Kp at 0.5 h [10]: 5.41
- Cmax [11]: 11500 ng/mL
- Activity (Vibrio harveyi [12]): 22
- Activity (Rattus norvegicus [13]): Non-toxic
- Tmax [14]: 5 min
- Kp at 5 min [15]: 1.73
- AUC (Mus musculus [16]): 396 ng·h/mL
- MRT [17]: 55.6 min
- MRT [18]: 40.3 min
- Kp at […] [19]: 2.55
- Activity (Mus musculus [20]): Toxic
- AUC(0-inf) [21]: 5150 ng·h/mL
- Kp at 5 min [22]: 1.13
- Kp at 1 h [23]: 5.95
- Kp at 1 h [24]: 3.58
- ED50 (Mus musculus [25]): 12.9 mg/kg
- inhibition in vivo at 13 mg/kg (Mus musculus [26]): 54.9%

Structure (SMILES): Cc1cccc(C)c1OCCOCCN[C@@H](C)CO
- Activity (Mus musculus [27]): inactive
- Activity (Mus musculus [28]): inactive
- Activity (Rattus norvegicus [29]): inactive
- Activity (Rattus norvegicus [30]): inactive
